Measurements reported in ChEMBL document CHEMBL1142491, “Linking bisphosphonates to the free amino groups in fluoroquinolones: preparation of osteotropic prodrugs for the prevention of osteomyelitis” (J Med Chem, 2008).
In brackets after ≈: the same amount, converted by molar mass. Activity calls are given as the source filed them. No cut-off for these calls is given here.

How the values were obtained:
[1] = system: Serum; experiment: Stability in 50% rat serum assessed as amount of parent drug released from cattle bone meal powder over 24 hrs; assay type: ADME, cell-free
In short: (§1)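 Washed bone powder carrying bound prodrug resuspended in PBS or 50% (v/v in PBS) human or rat serum, 24 h at 37 °C, then centrifuged. Supernatant extracted with 5 volumes methanol (15 min vortex), spun, dried, redissolved in PBS. Released fluoroquinolone quantified by fluorescence. Limit of detection 0.01%.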

[2] = system: Staphylococcus aureus; experiment: Antibacterial activity against Staphylococcus aureus ATCC 13709 after 24 hrs by microdilution method; assay type: functional; conditions: ATCC 13709, 24 h
In short: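 MIC by broth microdilution per CLSI guidelines (M7 A7) against S. aureus ATCC 13709.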

[3] = Stability in phosphate buffer saline assessed as amount of parent drug released from cattle bone meal powder over 24 hrs; assay type: ADME; in short: as §1
[4] = system: Serum; experiment: Stability in 50% human serum assessed as amount of parent drug released from cattle bone meal powder over 24 hrs; assay type: ADME, cell-free; in short: as §1
[5] = system: Bone; experiment: Binding affinity to bone assessed as drug level bound to cattle bone meal powder by fluorescence assay; assay type: tissue-based; design: concentration or dose not given beside the values; conditions: Bos taurus; Bone element
In short: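 Compound dissolved in PBS, added at 1 mg/mL final to bone meal powder slurry (10 mg/mL in PBS), 37 °C for 1 h. Spun 13 000 rpm 2 min. Bound amount taken as input minus amount in supernatant, measured by fluorescence. Limit of detection 0.01%.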

[6] = system: Staphylococcus aureus; experiment: Protective effect against Staphylococcus aureus ATCC 13709-induced bone infection in CD rat at 20 mg/kg, iv administered as single dose 2 days before bacterial challenge; assay type: functional, organism-based; design: dose 20 mg/kg
In short: (§2)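 S. aureus ATCC 13709 inoculum from frozen stock. Rats given intratibial 5% sodium morrhuate then about 5 × 10^5 CFU. Single IV bolus in saline, at the stated time relative to infection. Sacrificed 24 h post-infection. Tibiae milled and plated; mean log CFU/g bone ± SD. Detection limit 2 log CFU/g. Dunnett's test vs untreated, P<0.05.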

[7] = system: Staphylococcus aureus; experiment: Protective effect against Staphylococcus aureus ATCC 13709-induced bone infection in CD rat at 10 mg/kg, iv administered as single dose 1 hr after bacterial challenge; assay type: functional, organism-based; design: dose 10 mg/kg; in short: as §2
[8] = system: Staphylococcus aureus; experiment: Protective effect against Staphylococcus aureus ATCC 13709-induced bone infection in CD rat at 20.8 mg/kg, iv administered as single dose 1 day before bacterial challenge; assay type: functional, organism-based; design: dose 20.8 mg/kg; in short: as §2
[9] = system: Staphylococcus aureus; experiment: Protective effect against Staphylococcus aureus ATCC 13709-induced bone infection in CD rat at 42 mg/kg, iv administered as single dose 2 days before bacterial challenge; assay type: functional, organism-based; design: dose 42 mg/kg; in short: as §2
[10] = system: Staphylococcus aureus; experiment: Protective effect against Staphylococcus aureus ATCC 13709-induced bone infection in CD rat at 24 mg/kg, iv administered as single dose 1 day before bacterial challenge; assay type: functional, organism-based; design: dose 24 mg/kg; in short: as §2

| Activity [1] [%] | MIC [2] [µg/mL] | Activity [3] [%] | Activity [4] [%] | Activity [5] [%] | Structure (SMILES) | Activity [6] | Activity [7] | Activity [8] | Activity [9] | Activity [10] |
| --- | --- | --- | --- | --- | --- | --- | --- | --- | --- | --- |
| 1.8 | > 4 | 1.5 | 2.4 | 94.3 | COc1c(N2CCN(C(=O)OC(C)OC(=O)CCCC(=O)NC(P(=O)(O)O)P(=O)(O)O)C(C)C2)c(F)cc2c(=O)c(C(=O)O)cn(C3CC3)c12 (configuration not stated) | – | – | – | – | – |
| 6.1 | > 4 | 0.8 | 3.6 | 76 | COc1c(N2CCN(C(=O)CC(C)(C)c3cc(P(=O)(O)CP(=O)(O)O)ccc3OC(=O)C(C)C)C(C)C2)c(F)cc2c(=O)c(C(=O)O)cn(C3CC3)c12 (configuration not stated) | – | – | – | – | – |
| 30 | < 0.12 | 7.5 | 22.8 | 63.7 | COc1c(N2CCN(Cc3oc(=O)oc3-c3ccc(P(=O)(O)CP(=O)(O)O)cc3)C(C)C2)c(F)cc2c(=O)c(C(=O)O)cn(C3CC3)c12 (configuration not stated) | – | – | – | – | – |
| 1.4 | > 4 | 1.2 | 1.8 | 93.9 | COc1c(N2C[C@@H]3CCCN(C(=O)OC(C)OC(=O)CCCC(=O)NC(P(=O)(O)O)P(=O)(O)O)[C@@H]3C2)c(F)cc2c(=O)c(C(=O)O)cn(C3CC3)c12 (some centres not stated) | – | – | – | – | – |
| 0.01 | > 4 | 0.01 | 0.01 | 99.6 | O=C(O)c1cn(C2CC2)c2cc(N3CCN(CC(P(=O)(O)O)P(=O)(O)O)CC3)c(F)cc2c1=O | – | – | – | – | – |
| 0.01 | > 4 | 0.01 | 0.01 | 98.2 | COc1c(N2CCN(C(=O)CC(P(=O)(O)O)P(=O)(O)O)C(C)C2)c(F)cc2c(=O)c(C(=O)O)cn(C3CC3)c12 (configuration not stated) | – | – | – | – | – |
| 4.2 | 0.12 (≈ 0.162 µM) | 2.3 | 4.3 | 94.7 | COc1c(N2CCN(CCC(=O)c3ccc(OCCCC(P(=O)(O)O)P(=O)(O)O)cc3)C(C)C2)c(F)cc2c(=O)c(C(=O)O)cn(C3CC3)c12 (configuration not stated) | – | – | Active | – | – |
| 0.7 | > 4 | 0.7 | 0.9 | 88.4 | COc1c(N2CCN(C(=O)OC(C)OC(=O)CCCC(P(=O)(O)O)P(=O)(O)O)C(C)C2)c(F)cc2c(=O)c(C(=O)O)cn(C3CC3)c12 (configuration not stated) | – | – | – | – | – |
| 6.2 | > 4 | 5.4 | 3.7 | 36.6 | COc1c(N2CCN(C(=O)CC(C)(C)c3cc(P(=O)(O)CP(=O)(O)O)ccc3OC(C)=O)C(C)C2)c(F)cc2c(=O)c(C(=O)O)cn(C3CC3)c12 (configuration not stated) | – | – | – | – | – |
| 0.01 | > 4 | 0.01 | 0.01 | 92.2 | COc1c(N2C[C@@H]3CCCN(CC(P(=O)(O)O)P(=O)(O)O)[C@@H]3C2)c(F)cc2c(=O)c(C(=O)O)cn(C3CC3)c12 | – | – | – | – | – |
| – | > 4 | – | – | 0.01 | COc1c(N2CCN(C(=O)CC(C)(C)c3cc(P(=O)(O)CP(=O)(O)O)ccc3OP(=O)(O)O)C(C)C2)c(F)cc2c(=O)c(C(=O)O)cn(C3CC3)c12 (configuration not stated) | – | – | – | – | – |
| 25.4 | 0.5 (≈ 0.736 µM) | 13.4 | 21.2 | 86.4 | COc1c(N2CCN(C(=O)OCOC(=O)CCC(P(=O)(O)O)P(=O)(O)O)C(C)C2)c(F)cc2c(=O)c(C(=O)O)cn(C3CC3)c12 (configuration not stated) | – | – | – | Active | – |
| 0.01 | > 4 | 0.01 | 0.01 | 99.9 | COc1c(N2C[C@@H]3CCCN(C(=O)CC(P(=O)(O)O)P(=O)(O)O)[C@@H]3C2)c(F)cc2c(=O)c(C(=O)O)cn(C3CC3)c12 | – | – | – | – | inactive |

| Structure (SMILES) | Activity [1] [%] | MIC [2] [µg/mL] | Activity [3] [%] | Activity [4] [%] | Activity [5] [%] | Activity [6] | Activity [7] | Activity [8] | Activity [9] | Activity [10] |
| --- | --- | --- | --- | --- | --- | --- | --- | --- | --- | --- |
| COc1c(N2CCNC(C)C2)c(F)cc2c(=O)c(C(=O)O)cn(C3CC3)c12 (configuration not stated) [GATIFLOXACIN] | – | 0.06 (≈ 0.16 µM) | – | – | 0.01 | inactive | – | – | – | – |
| COc1c(N2C[C@@H]3CCCN[C@@H]3C2)c(F)cc2c(=O)c(C(=O)O)cn(C3CC3)c12 [MOXIFLOXACIN] | – | 0.03 (≈ 0.0747 µM) | – | – | 0.01 | – | Active | – | – | – |
| O=C(O)c1cn(C2CC2)c2cc(N3CCNCC3)c(F)cc2c1=O [CIPROFLOXACIN] | – | – | – | – | 0.01 | – | – | – | – | – |
